Activity calls are given as the source filed them. The calls are words filed in the database; no cut-off is given here.
Experiments:
[1] = biological target: T1, Low molecular weight phosphotyrosine protein phosphatase (Homo sapiens, UniProt P24666); assay: Inhibition of His-tagged LMW-PTP isoform A (unknown origin) expressed in Escherichia coli BL21 cells using para-nitrophenyl phosphate as substrate incubated for 5 to 10 mins by microplate reader based spectrophotometric analysis
T1 sequence (P24666 whole entry): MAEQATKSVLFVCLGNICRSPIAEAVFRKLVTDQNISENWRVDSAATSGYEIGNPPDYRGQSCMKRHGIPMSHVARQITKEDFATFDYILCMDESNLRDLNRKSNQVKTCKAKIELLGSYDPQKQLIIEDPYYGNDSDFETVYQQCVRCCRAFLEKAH

[2] = biological target: T2, Dual specificity protein phosphatase 23 (Homo sapiens, UniProt Q9BVJ7); assay: Inhibition of His-tagged VHZ (unknown origin) expressed in Escherichia coli BL21 cells using para-nitrophenyl phosphate as substrate incubated for 5 to 10 mins by microplate reader based spectrophotometric analysis
T2 sequence (Q9BVJ7 whole entry): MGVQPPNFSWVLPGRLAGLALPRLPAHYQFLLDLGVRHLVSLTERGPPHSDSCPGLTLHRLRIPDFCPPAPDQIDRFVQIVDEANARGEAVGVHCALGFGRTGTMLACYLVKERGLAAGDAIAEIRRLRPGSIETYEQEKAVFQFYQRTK

[3] = Inhibition of His-tagged PTP-H1 (unknown origin) expressed in Escherichia coli BL21 cells using para-nitrophenyl phosphate as substrate incubated for 5 to 10 mins by microplate reader based spectrophotometric analysis; design: species or system Homo sapiens
Outline: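 Enzyme at 5-20 nM was added to substrate plus a range of inhibitor concentrations and run 5-10 min at room temperature. Quenched with 5N NaOH and p-nitrophenol read at 405 nm (ε 18,000 M-1cm-1), with a no-enzyme background correction. IC50 from curve fitting.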

[4] = biological target: T3, RNA polymerase II subunit A C-terminal domain phosphatase SSU72 (Homo sapiens, UniProt Q9NP77); assay: Inhibition of His-tagged SSu72 (unknown origin) expressed in Escherichia coli BL21 cells using para-nitrophenyl phosphate as substrate incubated for 5 to 10 mins by microplate reader based spectrophotometric analysis
T3 sequence (Q9NP77 whole entry): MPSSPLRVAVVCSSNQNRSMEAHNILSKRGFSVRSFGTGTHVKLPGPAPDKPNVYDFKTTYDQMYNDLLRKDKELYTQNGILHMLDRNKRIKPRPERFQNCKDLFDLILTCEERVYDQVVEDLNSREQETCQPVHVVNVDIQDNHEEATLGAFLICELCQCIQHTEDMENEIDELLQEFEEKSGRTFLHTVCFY

[5] = biological target: T1, Low molecular weight phosphotyrosine protein phosphatase; assay: Competitive inhibition of His-tagged LMW-PTP isoform A (unknown origin) expressed in Escherichia coli BL21 cells using para-nitrophenyl phosphate as substrate by Lineweaver-Burk plot analysis
Outline: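 Recombinant enzyme Ni-NTA purified (Tris pH 7.8, 500 mM NaCl, 250 mM imidazole elution), then Sephadex G75. pNPP hydrolysis in 50 mM 3,3-dimethylglutarate, pH 7.0, 25 °C. Enzyme added last to mixes of varied pNPP and inhibitor concentrations, 5-10 min, NaOH quench. p-nitrophenol read at 405 nm (ε 18,000 M-1cm-1), no-enzyme blank subtracted. Ki fitted by enzyme-kinetics regression.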

[6] = biological target: T1, Low molecular weight phosphotyrosine protein phosphatase; assay: Competitive inhibition of LMW-PTP isoform B (unknown origin) using para-nitrophenyl phosphate as substrate by Lineweaver-Burk plot analysis
Outline: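 Recombinant His-tagged LMW-PTP from E. coli, Ni-NTA then Sephadex G75 purified. pNPP hydrolysis in 50 mM 3,3-dimethylglutarate buffer, pH 7.0, 25 °C. Reaction started by adding enzyme to mixes of varied pNPP and varied inhibitor concentrations, run 5-10 min, quenched with 5N NaOH. p-Nitrophenol read at 405 nm, blank without enzyme subtracted. Ki from enzyme-kinetics fitting.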

[7] = biological target: Low molecular weight phosphotyrosine protein phosphatase (Homo sapiens) (UniProt P24666); assay: Inhibition of LMW-PTP isoform A in human HepG2 cells assessed as increase in insulin-induced Akt phosphorylation at 16 uM pretreated for 2 hrs followed by insulin stimulation and measured after 30 mins by Western blot analysis; assay type: cell-based
Outline: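 HepG2 cells in DMEM with 10% FBS at 37 °C and 5% CO2 were grown to 60-80% confluence and serum-starved overnight. They were given vehicle or compound for 2 h, then 50 nM insulin for 30 min. Lysates were run on 10% SDS-PAGE and immunoblotted for phospho-AKT and total AKT with ECL detection. Densitometric pAKT/AKT ratios were normalized to vehicle.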

[8] = biological target: Tyrosine-protein phosphatase non-receptor type 13 (Homo sapiens, UniProt Q12923); assay: Inhibition of His-tagged FAP1 (unknown origin) expressed in Escherichia coli BL21 cells using para-nitrophenyl phosphate as substrate incubated for 5 to 10 mins by microplate reader based spectrophotometric analysis
Tyrosine-protein phosphatase non-receptor type 13, sequence (Q12923 whole entry): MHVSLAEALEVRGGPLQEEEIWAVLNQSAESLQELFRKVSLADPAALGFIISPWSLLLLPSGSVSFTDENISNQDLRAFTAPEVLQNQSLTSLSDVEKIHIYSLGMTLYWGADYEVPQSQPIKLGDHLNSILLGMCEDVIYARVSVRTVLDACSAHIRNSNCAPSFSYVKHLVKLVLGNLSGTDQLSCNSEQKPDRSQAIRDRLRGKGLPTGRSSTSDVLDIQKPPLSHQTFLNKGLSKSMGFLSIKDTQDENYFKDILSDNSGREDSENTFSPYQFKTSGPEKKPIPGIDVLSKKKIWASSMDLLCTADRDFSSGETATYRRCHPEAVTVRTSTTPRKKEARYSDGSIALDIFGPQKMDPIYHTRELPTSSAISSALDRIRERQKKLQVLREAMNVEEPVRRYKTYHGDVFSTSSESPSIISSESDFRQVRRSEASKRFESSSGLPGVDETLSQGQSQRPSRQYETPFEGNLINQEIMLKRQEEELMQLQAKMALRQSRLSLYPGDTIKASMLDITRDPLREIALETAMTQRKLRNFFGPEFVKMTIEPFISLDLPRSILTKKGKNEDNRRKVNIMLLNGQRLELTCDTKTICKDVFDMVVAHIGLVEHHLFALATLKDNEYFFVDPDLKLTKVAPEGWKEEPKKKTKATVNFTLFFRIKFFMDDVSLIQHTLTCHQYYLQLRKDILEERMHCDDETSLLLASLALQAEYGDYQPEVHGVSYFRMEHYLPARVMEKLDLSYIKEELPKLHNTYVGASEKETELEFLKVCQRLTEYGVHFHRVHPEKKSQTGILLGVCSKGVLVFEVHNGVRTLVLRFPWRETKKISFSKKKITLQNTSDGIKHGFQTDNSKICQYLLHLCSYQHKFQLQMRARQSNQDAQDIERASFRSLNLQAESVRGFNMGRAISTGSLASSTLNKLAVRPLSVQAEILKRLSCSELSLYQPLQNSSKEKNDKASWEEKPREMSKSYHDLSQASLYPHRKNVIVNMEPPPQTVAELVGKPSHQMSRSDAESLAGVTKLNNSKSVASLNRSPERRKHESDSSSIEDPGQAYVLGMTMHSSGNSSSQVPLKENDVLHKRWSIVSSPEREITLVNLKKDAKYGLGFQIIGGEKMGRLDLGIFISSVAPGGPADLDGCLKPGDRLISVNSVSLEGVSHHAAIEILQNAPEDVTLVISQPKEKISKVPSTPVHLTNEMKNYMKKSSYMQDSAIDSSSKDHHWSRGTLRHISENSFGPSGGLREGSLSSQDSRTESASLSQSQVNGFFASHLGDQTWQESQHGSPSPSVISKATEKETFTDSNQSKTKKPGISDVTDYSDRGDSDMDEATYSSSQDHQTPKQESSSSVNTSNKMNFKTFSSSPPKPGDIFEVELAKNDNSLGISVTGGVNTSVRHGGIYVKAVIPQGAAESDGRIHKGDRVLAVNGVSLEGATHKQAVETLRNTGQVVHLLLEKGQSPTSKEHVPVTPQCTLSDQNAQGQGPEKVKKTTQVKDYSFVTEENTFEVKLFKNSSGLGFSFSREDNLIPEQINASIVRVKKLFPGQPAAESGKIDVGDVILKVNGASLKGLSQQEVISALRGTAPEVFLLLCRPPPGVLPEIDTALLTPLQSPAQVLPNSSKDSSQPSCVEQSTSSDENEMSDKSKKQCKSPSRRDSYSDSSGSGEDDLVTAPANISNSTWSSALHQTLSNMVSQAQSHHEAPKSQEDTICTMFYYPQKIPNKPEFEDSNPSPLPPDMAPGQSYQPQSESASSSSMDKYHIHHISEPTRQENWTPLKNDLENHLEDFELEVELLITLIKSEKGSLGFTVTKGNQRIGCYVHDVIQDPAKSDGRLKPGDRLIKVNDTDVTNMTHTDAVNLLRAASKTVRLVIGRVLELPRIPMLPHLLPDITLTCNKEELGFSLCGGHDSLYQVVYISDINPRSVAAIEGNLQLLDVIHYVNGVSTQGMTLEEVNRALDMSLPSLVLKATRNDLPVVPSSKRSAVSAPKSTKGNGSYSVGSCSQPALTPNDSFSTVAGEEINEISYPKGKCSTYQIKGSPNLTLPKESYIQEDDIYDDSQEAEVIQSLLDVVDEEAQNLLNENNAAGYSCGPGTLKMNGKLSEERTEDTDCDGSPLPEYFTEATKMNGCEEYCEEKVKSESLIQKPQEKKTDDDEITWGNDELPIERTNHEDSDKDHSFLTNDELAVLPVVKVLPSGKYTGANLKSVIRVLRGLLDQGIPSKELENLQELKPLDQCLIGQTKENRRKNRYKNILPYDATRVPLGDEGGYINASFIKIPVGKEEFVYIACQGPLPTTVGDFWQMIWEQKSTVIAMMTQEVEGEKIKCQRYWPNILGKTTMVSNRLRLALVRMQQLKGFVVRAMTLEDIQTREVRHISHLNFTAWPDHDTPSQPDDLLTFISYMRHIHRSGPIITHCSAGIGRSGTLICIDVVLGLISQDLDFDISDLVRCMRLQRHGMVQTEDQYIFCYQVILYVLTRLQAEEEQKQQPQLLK

| SMILES | IC50 [1] [µM] | other results |
| --- | --- | --- |
| O=C(Nc1nc2ccccc2s1)C(c1ccc(Br)cc1)S(=O)(=O)O (stereo unspecified) | 106 |  |
| O=C(Nc1cnc2ccccc2c1)C(c1ccccc1)S(=O)(=O)O (stereo unspecified) |  | IC50 [2]: > 200 µM; IC50 [3]: > 200 µM |
| Cc1ccc(C(C(=O)Nc2nc3ccccc3s2)S(=O)(=O)O)cc1 (stereo unspecified) | 91.4 |  |
| O=C(Nc1nccs1)C(c1ccccc1)S(=O)(=O)O (stereo unspecified) | 72 |  |
| O=C(Nc1nc2ccccc2s1)C(c1cccc(F)c1)S(=O)(=O)O (stereo unspecified) | 50 |  |
| O=C(Nc1nc2ccccc2s1)C(c1ccccc1)S(=O)(=O)O (stereo unspecified) |  | IC50 [4]: 69.9 µM; Ki [5]: 3.2 µM; IC50 [3]: > 200 µM; Ki [6]: 1.7 µM |
| O=C(Cc1ccccc1)Nc1nc2ccc([N+](=O)[O-])cc2s1 | > 100 | inhibition [7]: inactive |
| O=C(Nc1ccc2nc(C(F)(F)F)[nH]c2c1)C(c1ccccc1)S(=O)(=O)O (stereo unspecified) |  | IC50 [8]: > 200 µM; IC50 [3]: > 200 µM |
| O=C(Nc1ccccc1)C(c1ccccc1)S(=O)(=O)O (stereo unspecified) | > 100 |  |
| CCOC(=O)c1ccc2nc(NC(=O)C(c3ccccc3)S(=O)(=O)O)sc2c1 (stereo unspecified) | 3.1 |  |
| O=C(Nc1ccc(N2CCOCC2)cc1)C(c1ccccc1)S(=O)(=O)O (stereo unspecified) |  | IC50 [2]: > 200 µM; IC50 [3]: > 200 µM |

Further lines, with some results ahead:

| IC50 [1] [µM] | SMILES | other results |
| --- | --- | --- |
| > 200 | O=C(Nc1nc2ccccc2s1)C(c1cccc(C(F)(F)F)c1)S(=O)(=O)O (stereo unspecified) |  |
| > 200 | O=C(Nc1nc2ccccc2s1)C(c1cccc([N+](=O)[O-])c1)S(=O)(=O)O (stereo unspecified) |  |
| > 200 | CCCNC(=O)C(c1ccccc1)S(=O)(=O)O (stereo unspecified) |  |
| > 200 | Cc1cccc(C(C(=O)Nc2nc3ccccc3s2)S(=O)(=O)O)c1 (stereo unspecified) |  |
| > 200 | O=C(Nc1nc2ccccc2s1)C(c1ccccc1Cl)S(=O)(=O)O (stereo unspecified) |  |
| > 200 | N#Cc1cccc(C(C(=O)Nc2nc3ccccc3s2)S(=O)(=O)O)c1 (stereo unspecified) |  |
| > 200 | O=C(Nc1nc2ccccc2s1)C(c1ccccc1F)S(=O)(=O)O (stereo unspecified) |  |
| > 200 | Cc1ccccc1C(C(=O)Nc1nc2ccccc2s1)S(=O)(=O)O (stereo unspecified) |  |
